Active and inactive are the calls of the source. The rule behind the calls is not given here.
Experiments:
[1] = system: ZR-75-1; assay: Induction of apoptosis in human ZR-75-1 cells assessed as late apoptotic cells at 40 uM after 24 hrs by annexin V-FITC/propidium iodide staining-based flow cytometric analysis (reference value: 2.53%); assay type: functional
In short: (§1)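 ZR-75-1 cells exposed to 20–40 μM compound for 24 h, with 5 μM BAPTA-AM or NAC added first where indicated. Cells stained with Alexa Fluor 488 annexin V/PI for 15 min, at least 20000 cells analysed by flow cytometry (488 nm excitation, 530/575 nm filters). Early = annexin V+/PI−, late = annexin V+/PI+. Three independent biological replicates.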

[2] = system: ZR-75-1; assay: Increase in intracellular Ca2+ level in human ZR-75-1 cells at 40 uM treated for 90 secs post PLC inhibitor U73122 and ATP addition by fura-2-AM dye-based spectrofluorophotometric analysis in presence of Ca2+ free medium; assay type: functional, cell-based
In short: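 Performed in Ca2+-free medium with fura-2-loaded ZR-75-1 cells. Response expressed relative to 40 μM compound alone (100%). Three experiments.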

[3] = system: ZR-75-1; assay: Increase in intracellular Ca2+ level in human ZR-75-1 cells at 40 uM measured every 150 secs by fura-2-AM dye-based spectrofluorophotometric analysis in presence of Ca2+ containing medium with store-operated Ca2+ channel blocker 2-APB; assay type: functional, cell-based
In short: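 In Ca2+-containing medium (2 mM CaCl2), 2-APB (30 μM) or GF109203X (2 μM) was added 1 min before 40 μM compound to fura-2-loaded ZR-75-1 cells at 25 °C. Response = net area under curve over a 150 s interval, as % of compound alone. Mean ± SEM, n=3.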

[4] = system: ZR-75-1; assay: Induction of reactive oxygen species production in human ZR-75-1 cells at 40 uM after 24 hrs by DCFH-DA probe-based flow cytometric analysis (reference value: 3.623%); assay type: functional
In short: (§2)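 ZR-75-1 cells treated with 20–40 μM compound for 24 h, with 5 μM BAPTA-AM added first where indicated. Cells suspended at 1 × 10^6/mL, loaded with 10 μM DCFH-DA for 30 min at 37 °C. DCF read by flow cytometry (488 nm excitation, 530/30 nm filter, 10000 cells). % H2O2-positive (M1) after subtracting the baseline without probe. Three experiments.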

[5] = system: ZR-75-1; assay: Induction of reactive oxygen species production in human ZR-75-1 cells at 20 uM after 24 hrs by DCFH-DA probe-based flow cytometric analysis (reference value: 3.623%); assay type: functional; in short: as §2
[6] = system: ZR-75-1; assay: Induction of apoptosis in human ZR-75-1 cells assessed as early apoptotic cells at 40 uM after 24 hrs by annexin V-FITC/propidium iodide staining-based flow cytometric analysis (reference value: 6.84%); assay type: functional; in short: as §1
[7] = system: ZR-75-1; assay: Induction of luminal endoplasmic reticulum Ca2+ increases in human ZR-75-1 cells assessed as ratio of Ca2+ level at 40 uM by Mag-fura-2 dye-based fluorescence assay (reference value: 0.67 +/- 0.02); assay type: functional
In short: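 ZR-75-1 cells loaded with 2 μM Mag-fura-2-AM for 45 min at 37 °C, permeabilized 2 min with […] digitonin in high-K+ intracellular buffer (pH 7.2). Perfused with 0.2 mM Mg-ATP, free Ca2+ clamped at 170 nM. Ratio calibrated with ionomycin plus Ca2+ or EGTA, Kd 53 μM. Control versus 40 μM compound.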

[8] = system: ZR-75-1; assay: Induction of reactive oxygen species production in human ZR-75-1 cells after 24 hrs by DCFH-DA probe-based flow cytometric analysis; assay type: functional, cell-based; in short: as §2
[9] = system: ZR-75-1; assay: Cytotoxicity against human ZR-75-1 cells assessed as induction cell death at 20 to 50 uM after 24 hrs by WST-1 assay in presence of Ca2+ containing medium with Ca2+ chelator BAPTA-AM; assay type: functional, cell-based
In short: (§3)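 WST-1 assay on ZR-75-1 cells seeded at 10000 cells/well, exposed to 0–50 μM compound for 24 h. Where used, 5 μM BAPTA-AM was given for 1 h beforehand, then cells were washed with Ca2+-containing medium. WST-1 incubation 30 min, A450 read. Viability expressed as % of compound-free control. Six wells per treatment, three separate experiments.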

[10] = system: ZR-75-1; assay: Induction of apoptosis in human ZR-75-1 cells assessed as activation of caspase-3 at 20 to 40 uM preincubated for 24 hrs followed by antioxidant N-Acetylcysteine addition by Western immunoblot analysis; assay type: functional, cell-based
In short: (§4)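 Confluent ZR-75-1 cells (3 × 10^6/dish) treated with 20, 30 or 40 μM compound for 24 h. Where used, 5 μM BAPTA-AM or 5 μM NAC was added before the compound. About 50 μg lysate protein run on 10% SDS-PAGE, transferred to PVDF, probed for cleaved caspase-9/-3 and β-actin, chemiluminescence. Densitometry normalized to β-actin. Three experiments.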

[11] = system: ZR-75-1; assay: Induction of apoptosis in human ZR-75-1 cells assessed as activation of caspase-3 at 20 to 40 uM preincubated for 24 hrs followed by Ca2+ chelator BAPTA-AM addition by Western immunoblot analysis; assay type: functional, cell-based; in short: as §4
[12] = Cytotoxicity against human ZR-75-1 cells assessed as cell viability at 50 uM measured 20 mins post intracellular Ca2+ level detection by trypan blue exclusion assay relative to control; assay type: cell-based; conditions: read-out: Activity
In short: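 Fura-2-loaded ZR-75-1 cells were held in the fluorescence cuvette with 50 μM compound. Viability was scored by trypan blue exclusion after 20 min of fluorescence recording.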

[13] = system: ZR-75-1; assay: Induction of reactive oxygen species production in human ZR-75-1 cells at 30 uM after 24 hrs by DCFH-DA probe-based flow cytometric analysis (reference value: 3.623%); assay type: functional; in short: as §2
[14] = system: ZR-75-1; assay: Increase in intracellular Ca2+ level in human ZR-75-1 cells at 40 uM treated for 25 secs by fura-2-AM dye-based spectrofluorophotometric analysis in presence of Ca2+-free medium (reference value: 50 +/- 2 nM); assay type: functional
In short: (§5)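 Fura-2-loaded ZR-75-1 cells (0.5 million per 1 mL, stirred, 25 °C) in Ca2+-containing or Ca2+-free medium. Compound added at 25 s. 340/380 nm excitation, 510 nm emission at 1 s intervals, calibrated to nM. Concentration-response from baseline-subtracted area under curve (25–250 s) as % of 50 μM response in Ca2+ medium. EC50 from Hill fit. Three experiments.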

[15] = system: ZR-75-1; assay: Increase in intracellular Ca2+ level in human ZR-75-1 cells treated for 25 secs by fura-2-AM dye-based spectrofluorophotometric analysis in presence of Ca2+ containing medium; assay type: functional, cell-based; in short: as §5
[16] = system: ZR-75-1; assay: Induction of apoptosis in human ZR-75-1 cells assessed as late apoptotic cells at 20 uM after 24 hrs by annexin V-FITC/propidium iodide staining-based flow cytometric analysis (reference value: 2.53%); assay type: functional; in short: as §1
[17] = system: ZR-75-1; assay: Cytotoxicity against human ZR-75-1 cells assessed as decrease in cell viability after 24 hrs by WST-1 assay; assay type: functional, cell-based; in short: as §3
[18] = system: ZR-75-1; assay: Induction of apoptosis in human ZR-75-1 cells assessed as early apoptotic cells at 20 uM after 24 hrs by annexin V-FITC/propidium iodide staining-based flow cytometric analysis (reference value: 6.84%); assay type: functional; in short: as §1
[19] = system: ZR-75-1; assay: Induction of apoptosis in human ZR-75-1 cells assessed as increase in cleaved caspase-3 level at 20 to 40 uM after 24 hrs by Western immunoblot analysis; assay type: functional, cell-based; in short: as §4
[20] = system: ZR-75-1; assay: Induction of cell death in human ZR-75-1 cells at 20 to 50 uM after 24 hrs by WST-1 assay in presence of antioxidant N-Acetylcysteine; assay type: functional, cell-based
In short: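 WST-1 viability assay in ZR-75-1 cells: 5 μM NAC added, then 20–50 μM compound in NAC-containing medium for 24 h. A450 read after 30 min WST-1 incubation and expressed as % of control. Mean ± SEM of three experiments.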

Q: What does the source list for O=c1cc(-c2ccccc2)oc2cc(O)c(O)c(O)c12 [BAICALEIN]?
A: Activity [1]: 6.32%; Activity [2]: inactive; Activity [3]: inactive; Activity [4]: 43.227%; Activity [5]: 22.707%; Activity [6]: 55.96%; Ratio [7]: 0.875; Activity [8]: Dose-dependent effect; Activity [9]: inactive; Activity [10]: inactive; Activity [11]: inactive; viability at 20 min, 50 µM [12]: 95%; Activity [13]: 32.663%; Activity [14]: 103 nM; Activity [15]: Dose-dependent effect; EC50 [15]: 25 µM; Activity [16]: 2.36%; Activity [17]: Dose-dependent effect; Activity [18]: 22.71%; Activity [19]: Active; Activity [20]: inactive
